# Several values for one entry are separate records, joined by “and”; a condition that tells them apart may be missing. Equal values may be shown once. Entries after “also recorded” stand apart in the source; their conditions may differ.
# Legend:
# Caenorhabditis elegans = conditions: read-out: LC50 (mortality); in vitro; ref Abdel-Rahman et al., 2013; cited from earlier work
# FMO [1] = assay: FMO-dependent metabolism: BZ N-oxidase activity in sheep liver microsomes; assay type: in vitro ADME
# Haemonchus contortus [2] = assay: Fecal egg count reduction in lambs infected with resistant H. contortus; assay type: in vivo
# In short: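 Corriedale lambs artificially infected with a resistant H. contortus isolate received yeast-encapsulated test compound, 100 mg/kg orally, as four doses every 24 h. Faeces were sampled on days −1, 7 and 14, and epg was counted by modified McMaster (sensitivity 10 epg). FECR was calculated per McKenna from arithmetic mean epg: day −1 (T1) versus days 7 and 14 (T2).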
# Haemonchus contortus [3] = conditions: in vitro; ref Helal et al., 2020; cited from earlier work
# Trichostrongylus axei = conditions: in vitro; ref Helal et al., 2020; cited from earlier work
# [4] = tested on: Teladorsagia circumcincta; conditions: in vitro; ref Helal et al., 2020; cited from earlier work
# [5] = rats, cited from earlier work
# [6] = assay type: in vivo, Corriedale lambs; conditions: lambs
# [7] = GNL plasma levels after yeast-encapsulated GNL in the FEC trial; assay type: in vivo, Corriedale lambs; conditions: lambs; yeast-encapsulated GNL 100 mg/kg oral, four doses every 24 h
# [8] = tested on: Ancylostoma ceylanicum and Trichuris muris; conditions: encapsulated monoterpene, in vitro; ref Mirza et al., 2020; cited from earlier work
# Rhipicephalus microplus = conditions: encapsulated in Saccharomyces cerevisiae; ref da Silva Lima et al., 2017; cited from earlier work
# [9] = tested on: gram-positive and negative bacteria; conditions: ref Nagoor Meeran et al., 2017; cited from earlier work
# ruminal incubations = conditions: ref Miró et al., 2020b; cited from earlier work
# sheep liver microsomes = conditions: ref Miró et al. 2020b, 2020c; cited from earlier work
# [10] = ref Miró et al., 2020b; cited from earlier work
# FMO [11] = conditions: sheep liver microsomes, ref Miró et al. 2020b, 2020c; cited from earlier work
# CYP1A1 = molecular target: T1, CYP1A1 (Ovis aries, UniProt P56591); conditions: sheep liver microsomes, ref Miró et al. 2020b, 2020c; cited from earlier work
# T1 sequence (P56591 1-519): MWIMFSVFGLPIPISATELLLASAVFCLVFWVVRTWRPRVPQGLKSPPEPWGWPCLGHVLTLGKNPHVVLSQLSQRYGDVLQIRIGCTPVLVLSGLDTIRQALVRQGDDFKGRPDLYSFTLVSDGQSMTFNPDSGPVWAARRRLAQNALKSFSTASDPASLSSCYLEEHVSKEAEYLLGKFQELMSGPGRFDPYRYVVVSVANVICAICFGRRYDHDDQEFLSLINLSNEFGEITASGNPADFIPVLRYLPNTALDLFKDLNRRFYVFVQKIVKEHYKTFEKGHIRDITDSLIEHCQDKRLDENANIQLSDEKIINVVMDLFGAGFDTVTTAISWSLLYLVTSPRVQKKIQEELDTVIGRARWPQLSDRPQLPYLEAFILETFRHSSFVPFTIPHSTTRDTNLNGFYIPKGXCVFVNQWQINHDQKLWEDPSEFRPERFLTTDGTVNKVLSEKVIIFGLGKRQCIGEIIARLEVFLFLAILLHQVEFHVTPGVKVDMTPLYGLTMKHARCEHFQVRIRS
structure (smiles),measurement,setting,value
"CC(C)=CCC/C(C)=C/CO [GNL, 3,7-dimethylocta-trans-2,6-dien-1-ol]",LC50,Caenorhabditis elegans,14 µg/mL
same,"BZ N-oxidase activity, lower compared to absence of GNL",FMO [1]; 0.2 mM GNL,65.5 ± 13.6%
same,"BZ N-oxidase activity (FMO pathway), lower compared to absence of GNL",FMO [1]; 2 mM GNL,84.5 ± 4.84% and 84.5%
same,effect on fecal egg counts,"Haemonchus contortus [2]; 7 and 14 days after first dose, four doses of GNL",did not significantly decrease
same,"FECR (fecal egg count reduction), in vivo efficacy","Haemonchus contortus [2]; day 14, lambs, GNL 100 mg/kg oral x 4, 95% LCL-UCL 0-82.3",40.5%
same,reduction of larval motility,Haemonchus contortus [3],82%
same,reduction of larval motility,Trichostrongylus axei,90%
same,reduction of larval motility,[4],94%
same,elimination half-life,"[5]; intravenous infusion of 12.5 mg, ref Pavan et al. (2018)",about 12 min
same,time at which Cmax in the bloodstream was achieved,"[5]; oral administration, ref Pavan et al., 2018",30 min
same,mean GNL plasma concentration expressed,[6]; 1 h after second oral dose of GNL 100 mg/kg,0.02 mM
same,mean GNL plasma concentration,[6]; 1 h after second oral dose of GNL 100 mg/kg (emulsion),3.04 ± 1.33 µg/mL and 3.04 µg/mL
same,time of GNL detection in plasma,[7],detected in plasma only at 1 h post-treatment; also recorded: detected in plasma only at 1 h post-administration
same,classification of action,[8],fast acting at a moderately high dose
Cc1ccc(C(C)C)cc1O [carvacrol],decrease of LC50 after encapsulation compared to non-encapsulated,Rhipicephalus microplus,2.5 fold
"Cc1ccc(C(C)C)c(O)c1 [TML, thymol]",MIC,[9],150 µg/mL
same,effect on formation of ABZ from ABZSO,ruminal incubations,completely abolish
same,effect on S-oxygenation of ABZ,sheep liver microsomes,delayed
same,effect on systemic exposure of ABZ metabolites,[10],did not improve
same,effect on FMO-dependent metabolism,FMO [11],inhibited
same,effect on CYP1A1-dependent metabolism,CYP1A1,inhibited

# — publication PMC9486669 (Veterinary and Animal Science, 2022)
